Among the data in ChEMBL document CHEMBL1821623, “Anti-influenza virus polyketides from the acid-tolerant fungus Penicillium purpurogenum JS03-21” (J Nat Prod, 2011) are GI50 and IC50 values, retold here.

A value given as a limit tells only on which side of the number the result lay.

The first assay deals with OVCAR-3. The assay is described as follows: Cytotoxicity against human OVCAR3 cells. It counts as functional.
Usually GI50 stands for the concentration giving 50% growth inhibition. Low values mean more potent growth inhibition, high ones less potent growth inhibition. `CCCCC[C@@H]1Cc2cc(O)c(C(=O)O)c3c2[C@H](C[C@]2(OC[C@H](CC(=O)C(C)(CC)C(=O)OC)[C@H]2C)O3)O1` (stereo not given in full) [BERKELIC ACID] returned a GI50 of 0.091 µM.

The subject of the next assay is Influenza A virus. Briefly: Antiviral activity against Influenza A virus H1N1 infected in MDCK cells assessed as compound concentration required for inhibiting influenza virus yield at 48 h post-infection by crystal violet staining based CPE inhibition assay. The assay is classed as functional, organism-based. In a few lines: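 CPE-inhibition assay against influenza A (H1N1). Ribavirin was the positive control. Activity was reported as an IC50 in μM.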
Usually IC50 stands for the point on the concentration scale where inhibition reaches its midpoint. With `CC/C=C1\OC(=O)c2c1cc(O)c(O)c2C` [PURPURESTER B], the IC50 is > 200 µM.
Take `C/C=C/C1=CC2=CC(=O)[C@@](C)(OC(=O)c3c(C)cc(O)cc3O)C(=O)C2=CO1`: the IC50 was > 200 µM.
As for `C/C=C/C1=CC2=CC(=O)[C@@](C)(OC(=O)c3c(C)cc(O)cc3O)C(=O)[C@@]2(O)CO1`, the IC50 is 64 µM.
Still for that read-out and setting: under `NC(=O)c1ncn([C@@H]2O[C@H](CO)[C@@H](O)[C@H]2O)n1` [RIBAVIRIN] stands 101 µM; under `C/C=C/C1=CC2=CC(=O)[C@@](C)(OC(=O)c3c(O)cc(O)c(O)c3C)C(=O)[C@@]2(O)[C@@H](O)O1` [PURPURQUINONE B], 61.3 µM; under `CC1=C(O)C(=O)c2cc(O)c(O)cc2C1=O`, > 200 µM.
As for `O=Cc1cc(C(=O)O)cc(O)c1C(=O)c1c(O)cccc1O`, the IC50 amounted to 58.6 µM.
Still for that read-out and setting: under `C/C=C/C1=CC2=CC(=O)[C@@](C)(OC(=O)c3c(C)cc(O)cc3O)C(=O)[C@@]2(O)[C@@H](O)O1` [PURPURQUINONE A] stands > 200 µM.
The same measure, in the same setting: the value for `CCC[C@]1(OC)OC(=O)c2c1cc(O)c(O)c2C` [PURPURESTER A] was 85.3 µM.
